Data set [1] can be described thus: Prodrug conversion in PBS buffer at pH 7.3 assessed as pig liver esterase-mediated cleavage of ketobenzyl-residue measured over 800 hrs by HPLC analysis. The format is ADME, Sus scrofa. To be noted: pH 7.3, 800 h.
A short description of data set [2]: Prodrug conversion in human CEM/0 cell extract assessed as NTP formation by RP18-HPLC analysis. Conditions: ccrf-cem; call rule not given here. The format is ADME, tissue-based. A digest of the protocol: (§1)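 Extract preparation: CEM CD4⁺ T-cells grown in RPMI-1640 to ~3 × 10⁶ cells/mL, washed in cold PB, resuspended at 10⁸ cells/mL, sonicated, clarified at 10,000 rpm and stored at −80 °C. Compounds from 50 mM DMSO stock (diluted to 6.0 mM in DMSO) incubated in the extract. Reactions stopped with THF, put on ice, centrifuged and filtered.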

Data set [3] in a line: Cytotoxicity against human CEM/0 CD4+ T cells assessed as reduction in cell viability. The format is cell-based, CCRF-CEM. In outline:
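Cytostatic readout: CC₅₀ is the compound concentration inhibiting CEM CD4⁺ T-cell proliferation by 50%. Values are the mean ± SD of n = 2−3 independent experiments.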

Data set [4] in a line: Prodrug conversion in human CEM/0 cell extract assessed as d4TDP formation by RP18-HPLC analysis. Conditions: ccrf-cem. The format is ADME, tissue-based. In outline: as §1
A short description of data set [5]: Stability of compound in human CEM/0 cell extract assessed as half life by RP18-HPLC analysis. The format is ADME, tissue-based, CCRF-CEM. In outline: as §1
Data set [6] can be described thus: Chemical stability of compound assessed as half life in PBS at pH 7.3 by RP18-HPLC analysis. The format is physicochemical. In outline: (§2)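 From 50 mM DMSO stocks, diluted to 1.9 mM hydrolysis solutions in water/DMSO. Reaction started by adding phosphate buffer (50 mM, pH 7.3; 25 mM also stated). Incubated at 37 °C with time-course sampling. Starting material and products (γ-kb-NTP, d4TDP, thymine) followed by analytical rp18 HPLC, from which t½ was calculated.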

Data set [7] relates to Human immunodeficiency virus 2. Description: Antiviral activity against HIV2 ROD infected in human CEM/0 cells assessed as inhibition of virus-induced syncytia cell formation measured after 4 to 5 days by microscopic analysis. Conditions: Human immunodeficiency virus 2, ISOLATE ROD, CCRF-CEM.
The nature of data set [8]: Prodrug conversion in human CEM/0 cell extract assessed as gamma-kb-d4TTP formation by RP18-HPLC analysis. The format is ADME, tissue-based. Conditions: ccrf-cem. In outline:
as §1

The test system of data set [9] is Human immunodeficiency virus 2. Description: Antiviral activity against HIV2 ROD infected in human TK-deficient […] cells assessed as inhibition of viral-induced giant cell formation incubated for 4 to 5 days by microscopy. To be noted: Human immunodeficiency virus 2, ISOLATE ROD.
Data set [10] can be described thus: Stability in pH 7.3 PBS assessed as pig liver esterase mediated hydrolysis by measuring half life upto 2 hrs by HPLC analysis. The format is ADME, Sus scrofa. A digest of the protocol:
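Porcine liver esterase (3 mg/mL in PB) added to compound diluted from a 6.0 mM DMSO/water solution into DMSO and 50 mM phosphate buffer, pH 7.3. Incubated at 37 °C. Timed aliquots snap-frozen in liquid nitrogen, then thawed, sonicated, centrifuged, filtered and analysed by HPLC. t½ calculated as for chemical hydrolysis.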

The test system of data set [11] is Human immunodeficiency virus 1. Description: Antiviral activity against HIV1 3B infected in human CEM/0 cells assessed as inhibition of virus-induced syncytia cell formation measured after 4 to 5 days by microscopic analysis. The format is functional, organism-based. To be noted: Human immunodeficiency virus 1, 3B, CCRF-CEM. In outline: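 Syncytium-inhibition assay in wild-type CEM/0 or TK-deficient CEM/TK⁻ cells, ~3 × 10⁵ cells/mL, infected with 100 CCID₅₀/mL HIV-1(III_B) or HIV-2(ROD), with serial compound dilutions. Incubated 4−5 days at 37 °C in humidified CO₂ atmosphere. Giant cells scored microscopically; EC₅₀ is the concentration halving HIV-induced giant cell formation. Values are the mean ± SD of n = 2−3 independent experiments.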

A short description of data set [12]: Prodrug conversion in human CEM/0 cell extract assessed as d4TDP formation after 96 hrs by HPLC analysis. The format is ADME, tissue-based. Conditions: ccrf-cem. In outline:
as §1

Data set [13] is described as follows: Substrate activity at HIV reverse transcriptase assessed as increase in primer extension incubated at 37 degC for 60 mins and at 80 degC for 3 mins in presence of fluorescent-lebelled dATP, dCTP and dGTP by PAGE analysis. To be noted: human immunodeficiency virus, 1.05 h; time 63 min. The format is ADME.
The nature of data set [14]: Stability in human CEM/0 cell extract assessed as parent compound remaining after 98 hrs by HPLC analysis. The format is ADME, tissue-based, CCRF-CEM. To be noted: read-out: Stabilty. In outline: as §1
Data set [15] is described as follows: Substrate activity at human DNA polymerase gamma assessed as increase in primer extension incubated at 37 degC for 60 mins and at 80 degC for 3 mins in presence of fluorescent-lebelled dATP, dCTP and dGTP by PAGE analysis. The format is ADME. Conditions: 1.05 h, time 63 min. In outline: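 Human DNA polymerase γ (4 U) with Cy3-primer/template duplex 0.20 μM in 60 mM Tris-HCl pH 8, 5 mM MgOAc, 1.0 mM DTT, 0.1 mM spermine, 0.01% BSA. Preincubated 5 min at 37 °C without nucleotides, then run 60 min at 37 °C with nucleotides 250 μM, then 80 °C for 3 min. Denaturing 15% PAGE with fluorescence imaging.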

A short description of data set [16]: Prodrug conversion in human CEM/0 cell extract assessed as d4TTP formation after 96 hrs by HPLC analysis. The format is ADME, tissue-based. Conditions: ccrf-cem. In outline: as §1
The nature of data set [17]: Chemical stability of compound in PBS at pH 7.3 by RP18-HPLC analysis. The format is physicochemical. To be noted: buffer. A digest of the protocol: as §2
A short description of data set [18]: Selectivity index, ratio of CC50 for cytotoxicity against human CEM/0 CD4+ T cells to EC50 for antiviral activity against HIV1 3B infected in human CEM/0 cells. The format is toxicity, cell-based. Conditions: read-out: Ratio CC50/EC50. A digest of the protocol:
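Selectivity index from CC₅₀ (50% inhibition of CEM cell proliferation) and EC₅₀ (50% inhibition of HIV-1(III_B)-induced giant cell formation in CEM/0 cells, 4−5 days, microscopy), both mean ± SD of n = 2−3 independent experiments.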

pEC50: −log10 of the molar value. A value given as a limit tells only on which side of the number the result lay.

In general, CC50 refers to the concentration that lowers cell viability or growth by half. For orientation: half-life means the time in which the quantity being followed falls by half. As a reminder, the pEC50 is −log10 of the EC50, conventionally taken in molar units. Take `CCCCCCCCCCCCCCCCCC(=O)Oc1ccc(COP(=O)(OCc2ccc(C(=O)CCCCCCCCCCCCCCCCC)cc2)OP(=O)(O)OP(=O)(O)OC[C@@H]2C=C[C@H](n3cc(C)c(=O)[nH]c3=O)O2)cc1` (stereo not given in full): the Drug metabolism entry in data set [1] was “Metabolite_Notdetected”; in data set [2], “Metabolite_Notdetected”; in [4] it was “Metabolite_Detected”; in data set [8] it was “Metabolite_Detected”. For the same compound, the CC50 in data set [3] came to 28000 nM. Moreover, the half-life in data set [5] was 2.1 h; in [6] it was 11 h; in [10], 0.167 h. Further, the pEC50 in data set [7] is 6.08; in data set [9] it was 6.42; in data set [11], 6.38.

In the case of `CCCCCCCCC(=O)Oc1ccc(COP(=O)(OCc2ccc(OC(=O)CCCCCCCC)cc2)OP(=O)(O)OP(=O)(O)OC[C@@H]2C=C[C@H](n3cc(C)c(=O)[nH]c3=O)O2)cc1`, the CC50 in data set [3] is 52000 nM. In addition, the figures for the half-life in data set [5] and in data set [6] were 2.5 h and 52 h, respectively. The figures for the pEC50 in [7], in [9] and in [11] were 6.21, 5.65 and 6.51, respectively.

On to `CCCCCCCCCCCCCCCCCC(=O)Oc1ccc(COP(=O)(OCc2ccc(C(=O)CCCCCCCCC)cc2)OP(=O)(O)OP(=O)(O)OC[C@@H]2C=C[C@H](n3cc(C)c(=O)[nH]c3=O)O2)cc1` (stereo not given in full), for which the Drug metabolism entry in [1] is recorded as “Metabolite_Notdetected”; in [2] it was “Metabolite_Notdetected”; in [4] it was “Metabolite_Detected”; in data set [8], “Metabolite_Detected”. For the same compound, the CC50 in data set [3] was determined as 35000 nM. Moreover, the half-life is 7.8 h in [5], 94 h in [6] and 0.167 h in data set [10]. In addition, the pEC50 in [7] is 6.11; in [9], 5.96; in data set [11], 6.24.

Turning to `CCCCCCCCCC(=O)c1ccc(COP(=O)(O)OP(=O)(O)OP(=O)(O)OC[C@@H]2C=C[C@H](n3cc(C)c(=O)[nH]c3=O)O2)cc1`, the Drug metabolism entry in data set [1], in [12] and in data set [16] was “Metabolite_Notdetected” in each case. Moreover, in data set [5], the half-life is above 30 h. Further, the Activity entry was “Active” in [13] and “Not Active” in [15]. For the same compound, the remaining at 98 h in data set [14] was 89%. Further, the Stabilty result in data set [17] was “Stable”.

`CCCCCCCCCC(=O)c1ccc(COP(=O)(O)OP(=O)(O)OP(=O)(O)OC[C@H]2O[C@@H](n3cnc4c(N)ncnc43)C[C@@H]2O)cc1`: the Drug metabolism entry in [1] is on record as “Metabolite_Notdetected”. Besides, the CC50 in data set [3] was 74000 nM. Further, the pEC50 in [7] is below 5.00; in data set [9], below 5.00; in [11], 5.00. For the same compound, the selectivity ratio in [18] stood at 7. Further, in [17], the Stabilty result is given as “Stable”.

For the compound `CCCCCCCCCCCCCCCCCC(=O)c1ccc(COP(=O)(OCc2ccc(OC(=O)CCCCCC)cc2)OP(=O)(O)OP(=O)(O)OC[C@@H]2C=C[C@H](n3cc(C)c(=O)[nH]c3=O)O2)cc1` (stereo not given in full), the Drug metabolism entry was “Metabolite_Notdetected” in [1], “Metabolite_Notdetected” in [2], “Metabolite_Detected” in data set [4] and “Metabolite_Detected” in data set [8]. The CC50 in data set [3] was found to be 34000 nM. The half-life in [5] is 6.9 h; in data set [6], 109 h; in data set [10] it was 0.167 h. Moreover, the negative logarithm of the EC50 (pEC50) was 5.96 in data set [7], 6.40 in [9] and 6.36 in data set [11].

As for `CCCCCCCCCC(=O)c1ccc(COP(=O)(OCc2ccc(OC(=O)CCCC)cc2)OP(=O)(O)OP(=O)(O)OC[C@@H]2C=C[C@H](n3cc(C)c(=O)[nH]c3=O)O2)cc1` (stereo not given in full), the Drug metabolism entry in [1] was “Metabolite_Notdetected”; in data set [2], “Metabolite_Notdetected”; in data set [4], “Metabolite_Detected”; in data set [8] it was “Metabolite_Detected”. The CC50 in data set [3] worked out at 25000 nM. Moreover, the values for the half-life in [5], in data set [6] and in [10] were 1.1 h, 43 h and 0.167 h, respectively. Also, the pEC50 in data set [7] was 5.92; in [9] it was 5.60; in data set [11], 6.43.

`CCCCCCCCCCCCCCCCCC(=O)Oc1ccc(COP(=O)(OCc2ccc(OC(=O)CCCC)cc2)OP(=O)(O)OP(=O)(O)OC[C@@H]2C=C[C@H](n3cc(C)c(=O)[nH]c3=O)O2)cc1` (stereo not given in full): the CC50 in data set [3] was 33000 nM. In [6], the half-life is 50 h. The pEC50 is 7.00 in data set [7], 6.27 in data set [9] and 6.92 in data set [11].

Regarding `CCCCCCCCCCCCCCCCCC(=O)c1ccc(COP(=O)(O)OP(=O)(O)OP(=O)(O)OC[C@@H]2C=C[C@H](n3cc(C)c(=O)[nH]c3=O)O2)cc1`, the Drug metabolism entry in data set [1], in data set [12] and in data set [16] was “Metabolite_Notdetected” throughout. In addition, the CC50 in data set [3] worked out at 13000 nM. In addition, the half-life in [5] was above 30 h. The Activity entry in [13] is “Active”; in data set [15], “Not Active”. For the same compound, the pEC50 was 6.22 in data set [7], 6.59 in data set [9] and 6.48 in [11]. The remaining at 98 h in [14] amounted to 89%. Also, the Stabilty entry in data set [17] is “Stable”.

Consider `Cc1cn([C@H]2C=C[C@@H](COP(=O)(O)OP(=O)(O)OP(=O)(O)O)O2)c(=O)[nH]c1=O` [STAVUDINE TRIPHOSPHATE], for which the 50% cytotoxic concentration (CC50) in data set [3] is above 100000 nM. The result in [13] was Active. The figures for the negative-log EC50 (pEC50) in [7], in data set [9] and in [11] were 6.40, below 4.00 and 5.98, respectively.

Take `Cc1cn([C@H]2C=C[C@@H](CO)O2)c(=O)[nH]c1=O` [STAVUDINE]: the results for the pEC50 in data set [7], in data set [9] and in [11] were 6.66, 3.82 and 6.37, respectively.

Source of the values: ChEMBL document CHEMBL4699643, “γ-Ketobenzyl-Modified Nucleoside Triphosphate Prodrugs as Potential Antivirals” (J Med Chem, 2020).
